Screening results (PubChem)
The list is not random: actives were taken first. Their share in the collection is about 12%.
Diaphorase inh – diaphorase inhibition or chemical oxidation counter-screen | inhibition, % at 20 µM | AID 1217 | diaphorase resazurin-to-resorufin fluorescence, NADH, 16 min; bacterial (C. kluyveri) enzyme, not human | hit rate 0.69% among 190,000;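 active = primary screen inhibition at 20 µM above a set limit, cut at about 50% in these data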;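 note: plate controls were DMSO with full reaction for no effect and wells lacking NADH for full effect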
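Detection: fluorescence of resorufin formed from resazurin, Ex 544/Em 590 nm; test system: Clostridium kluyveri diaphorase enzyme; amount: 0.14 U/mL diaphorase, enzyme working solution; times: 16-min room-temperature incubation before reading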
Cl transport mod – KCC2 (human) Cl- transport modulation; Q9H2X9; hit rate 2.2% among 190,000; B-score of Tl+ flux slope (higher = more flux/activation; lower = inhibition) at 10 µM; KCC2 cells, thallium flux FluoZin-2 fluorescence;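 active = thallium flux slope and its plate-corrected score both differing from the plate sample mean at a set confidence after two filtering rounds, in either direction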;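 note: slope of fluorescence scaled to starting intensity during 10 to 20 s after thallium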
Target sequence (Q9H2X9 whole entry, looked up): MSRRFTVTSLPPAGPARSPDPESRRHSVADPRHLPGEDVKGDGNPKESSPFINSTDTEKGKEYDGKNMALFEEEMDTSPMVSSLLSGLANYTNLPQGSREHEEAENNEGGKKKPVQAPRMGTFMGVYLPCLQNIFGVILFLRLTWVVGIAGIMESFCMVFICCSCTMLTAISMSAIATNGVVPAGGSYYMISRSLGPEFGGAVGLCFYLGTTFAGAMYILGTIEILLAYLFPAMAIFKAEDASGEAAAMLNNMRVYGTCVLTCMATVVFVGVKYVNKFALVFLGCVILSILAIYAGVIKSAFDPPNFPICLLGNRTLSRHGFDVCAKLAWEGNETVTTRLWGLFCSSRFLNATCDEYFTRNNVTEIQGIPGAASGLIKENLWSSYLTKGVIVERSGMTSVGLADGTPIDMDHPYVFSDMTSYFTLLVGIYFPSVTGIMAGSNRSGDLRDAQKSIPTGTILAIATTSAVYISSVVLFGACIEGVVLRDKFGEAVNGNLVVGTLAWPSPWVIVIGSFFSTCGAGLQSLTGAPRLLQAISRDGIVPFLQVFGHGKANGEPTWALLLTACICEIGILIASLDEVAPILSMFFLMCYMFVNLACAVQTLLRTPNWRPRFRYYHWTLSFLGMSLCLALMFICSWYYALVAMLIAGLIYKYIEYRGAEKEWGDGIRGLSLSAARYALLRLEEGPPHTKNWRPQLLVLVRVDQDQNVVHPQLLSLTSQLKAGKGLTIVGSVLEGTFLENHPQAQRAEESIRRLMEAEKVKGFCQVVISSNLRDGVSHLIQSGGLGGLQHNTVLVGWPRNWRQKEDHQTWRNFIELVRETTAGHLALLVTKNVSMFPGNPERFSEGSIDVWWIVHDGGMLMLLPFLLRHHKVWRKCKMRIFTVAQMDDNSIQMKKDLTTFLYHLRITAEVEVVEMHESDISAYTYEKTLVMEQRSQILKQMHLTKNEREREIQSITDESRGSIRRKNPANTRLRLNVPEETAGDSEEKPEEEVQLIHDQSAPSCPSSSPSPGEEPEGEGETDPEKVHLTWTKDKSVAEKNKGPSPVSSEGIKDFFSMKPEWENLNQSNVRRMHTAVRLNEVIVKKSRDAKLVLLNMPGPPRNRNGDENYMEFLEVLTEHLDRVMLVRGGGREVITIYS
ROMK mod – modulators of human ROMK potassium channel | P48048 | Tet-inducible ROMK, thallium flux fluorescence; actives lie on both sides | B-score at 10 µM | hit rate 2% among 130,000 | AID 1918;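 active = signal ratio slope over the read window, or its plate-corrected B-score, at least 3 SD from the plate mean, either direction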;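 note: B-score of the F/F0 ratio slope over 7 to 12 s after thallium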
L major viab – Leishmania major promastigote growth inhibition. AID 1063. Leishmania major promastigotes, resazurin fluorescence viability. inhibition, % at 10 µM. hit rate 9% among 200,000; in the data active = inhibition above about 50%;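 note: promastigotes grown with compound for 44 hours at 28 °C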
WT yeast gro inh – growth inhibition of WT yeast, mitochondrial fusion screen; mitochondrial fusion phenotypic screen, WT strain; inhibition, % at 10 µM; hit rate 2.1% among 190,000; AID 1362; in the data active = inhibition above about 58%; tested in S. cerevisiae
Diaphorase act – counter-screen for diaphorase-based assays: diaphorase activators and chemical reducers; Diaphorase/resazurin coupled assay, resorufin fluorescence, 16 min; active compounds read high; 1 = vehicle wells, 0 = NADH-free wells; activation factor at 20 µM; hit rate 0.005% among 190,000; AID 1229;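 active = diaphorase activity raised at least twofold by the compound at 20 µM; inactive = activation factor below 2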
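Test system: Clostridium kluyveri diaphorase, purified enzyme. Buffer or medium: 50 mM HEPES pH 7.4 buffer plus MgCl2 and Tween 20. Also added: 0.114 mM NADH and 0.1 mM resazurin, final amounts. Dosing: compound 20 µM once, DMSO 1%. Schedule: 16 min enzyme reaction, ambient temperature. Detection: fluorescence of resorufin, 544 nm excitation, 590 nm emission.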
An asterisk follows results filed as active; . = no result given.

SMILES	Diaphorase inh	Cl transport mod	ROMK mod	L major viab	WT yeast gro inh	Diaphorase act
Cc1nn(CC(O)CN2c3ccccc3Sc3ccccc32)c(C)c1Br (configuration not stated)	18	-0.022	-0.041	64*	91*	0.8
CCCC(O)(CCC)C(=O)NN(C(=O)CCl)c1ccccc1	11	-0.61	.	52*	-8	0.9
CCCCOc1ccc(C2C(C(=O)c3ccc(C)o3)=C(O)C(=O)N2CC2CCCO2)cc1 (configuration not stated)	7	0.051	.	53*	1	0.9
Cc1ccccc1Oc1cc(-n2ncc(Cl)c(Cl)c2=O)ncn1	-1	-1.9	-0.24	100*	70	1
CC/C(=N/Nc1cccc(Cl)c1)c1cnnc(SC)n1	-2	0.42	-1.3	26	0	1
CC(=O)C(/C=N/c1ncc(C(F)(F)F)cc1Cl)=C(\C)O	4	0.13	-0.047	-2	-10	1
COc1ccc(OCCNC2CCCC2)cc1	24	0.052	.	61*	-13	0.8
COc1ccc(C(=O)Nc2nc3cc4c(cc3s2)OCCO4)c(OC)c1	.	-0.054	.	.	.	.
O=C(Nc1ccccc1-c1ccccc1)NC1CC2CCCC(C1)N2Cc1ccc(F)cc1 (configuration not stated)	11	-0.0051	-3	69*	-6	0.9
Cc1ccc(CNC(=O)CNC(=S)N(Cc2ccccc2)Cc2ccccc2F)cc1	22	-3	-2	16	74*	0.8
Cn1c(=O)cc(SCC(=O)NCC2CCCO2)c2ccccc21 (configuration not stated)	10	-0.19	.	-6	10	0.9
COc1ccc(C)cc1NC(=O)C(OC(=O)CNC(=O)c1cc(C)cc(C)c1)c1ccccc1 (configuration not stated)	13	-0.59	.	-3	11	0.9
O=C(CC1CS(=O)(=O)CC1CC(=O)Oc1ccccc1F)Oc1ccccc1F (configuration not stated)	6	-0.53	-0.26	-4	7	0.9
CC1=C(C(=O)OC(C)(C)C)C(c2cccs2)NC(=O)N1 (configuration not stated)	4	0.63	-0.013	69*	14	1
O=S1(=O)CCC(NC(=S)N2CCCCC2)C1 (configuration not stated)	14	-0.0096	-0.11	-4	4	0.9
N#Cc1ccc2c(c1)nc1ccccn12	4	0.82	.	3	15	1
c1ccc(-n2nnc(-c3cccnc3)n2)cc1	16	0.011	.	-3	3	0.8
COc1cc(CNCCCN2CCOCC2)ccc1OCC(=O)Nc1cccc(C(F)(F)F)c1	-3	0.15	.	100*	6	1
O=c1oc(-c2ccccc2NS(=O)(=O)c2ccc3ccccc3c2)nc2ccccc12	26	-0.099	0.22	92*	32	0.7
CC(C)CC1(C)NC(=O)N(CCN2C(=O)c3ccccc3C2=O)C1=O (configuration not stated)	20	-0.16	.	-9	1	0.8
COc1ccc(CCNC(=O)COc2ccc(S(=O)(=O)NC3CCCCC3)cc2Cl)cc1	35	.	.	75*	-17	0.6
CCOC(=O)C1(CCOc2ccccc2)CCN(Cc2ccncc2)CC1	.	0.24	.	86*	-1	.
O=C(NC(=S)Nc1nc2c(ccc3ccccc32)s1)c1cccs1	6	17*	0.025	38	20	0.9
c1ccc(-c2noc(CN3CCN(C(c4ccccc4)c4ccccc4)CC3)n2)cc1	16	.	-0.46	4	75*	0.8
Cc1ccc(SC(C)C(=O)Nc2cccnc2)cc1 (configuration not stated)	-6	-0.4	.	-3	11	1.1
SMILES	Diaphorase inh	Cl transport mod	ROMK mod	L major viab	WT yeast gro inh	Diaphorase act
CCOC(=O)N1CCN(c2cc(=O)n(-c3ccc(C)cc3)c(=O)[nH]2)CC1	12	0.0061	1.2	-3	-7	0.9
COc1ccc(NC(=S)NNS(=O)(=O)c2ccc3ccccc3c2)c(OC)c1	39	-0.21	0.44	-7	-8	0.6
COc1ccc(NC(=O)[C@@H](NC(=O)c2ccccc2)C(C)C)cc1S(=O)(=O)N1CCCCC1	1	-0.74	.	72*	9	1
CCCCCOC(=O)c1ccc(NC(=O)c2ccco2)cc1	2	-0.047	-1.6	-2	70*	1
COc1ccc(Cl)cc1NC(=O)CNc1ccccc1CN(C)C1CCCCC1	12	-1.8	-2.2	96*	30	0.9
O=C(CC1SC(=Nc2ccc(OC(F)F)cc2)N(CCC2=CCCCC2)C1=O)Nc1ccccc1F (configuration not stated)	12	0.98	0.38	96*	15	0.9
O=C(CNC(=O)Cc1ccccc1)NCC(=O)OCc1ccc(C(=O)c2ccccc2)cc1	0	.	-0.17	-2	7	1
CCOC(=O)c1ccc(NC(=O)c2ccc(OC(C)C)c(OC)c2)cc1	33	0.5	0.075	8	9	0.7
CCOC(=O)C1(Cc2ccccc2C(F)(F)F)CCN(C2CCC2)CC1	5	0.23	0.011	61*	8	1
O=C1CCC/C(=N\NC(=O)c2ccc(COc3cccc4cccnc34)cc2)C1	10	-0.0069	-1.3	-6	3	0.9
O=c1oc2ccccc2c(Nc2ccc3ncccc3c2)c1[N+](=O)[O-]	28	-1	0.18	-4	9	0.7
NS(=O)(=O)c1ccc(CCNC(=O)CC(NC(=O)c2ccccc2Cl)c2ccccc2)cc1 (configuration not stated)	.	1.1	.	.	.	.
COc1ccc(C2CC(c3ccc4ccccc4c3)=NN2C(=O)COC(=O)C2CCC(=O)N2)cc1 (configuration not stated)	24	0.93	-0.8	32	14	0.8
O=C(N/C=C/c1ccc(Cl)cc1)NCc1ccc(Cl)cc1	4	-0.55	.	60*	6	1
CCOC(=O)c1c(NC(=O)CSc2nnc(-c3cccnc3)n2Cc2ccco2)sc(C)c1C	37	-1.5	-1.8	53*	0	0.6
CC(C)Oc1cccc(C(=O)NC(=S)NCc2cccnc2)c1	22	-0.087	-0.19	-8	16	0.8
COC(=O)C(CO)NC(=O)C(C)NC(=O)CNC(=O)OCc1ccccc1 (configuration not stated)	4	-0.0058	0.26	-7	-16	1
CN(C)CC1CCCCC1C1(O)c2ccccc2CSc2sccc21 (configuration not stated)	15	0.8	-2.8	100*	0	0.8
O=C(Cc1cccc2ccccc12)N/N=C/c1ccc(Sc2nc3ccccc3s2)o1	4	1.3	0.012	12	6	1
COc1ccccc1Cn1c(/C=C/c2ccccc2)nc2ccccc21	10	-0.038	-0.61	44	79*	0.9
Nc1ccc(N2CCCCCC2)cc1	41	.	-1.1	100*	-8	0.6
Cc1cc(Cl)ccc1OCC(=O)N1CC(C)CC(C)C1 (configuration not stated)	19	-0.025	-2	3	-5	0.8
O=C1CC(c2ccco2)Cc2nc(Nc3ccc(F)cc3)ncc21 (configuration not stated)	3	.	-1.6	16	-15	1
Cc1nc(C)c(CCNC(=O)c2ccccc2Br)s1	11	2.5	0.63	-5	-13	0.9
